# According to ChEMBL document CHEMBL5550111, “Design, synthesis and biological evaluation of aryloxy thiophosphoramidate triesters of anticancer nucleoside analogues” (Bioorg Med Chem, 2024):
# Tests used:
# [1] = system: CAKI-2; test: Cytotoxicity against human CAKI-2 cells assessed as maximum inhibition of cell viability upto 198 uM incubated for 72 hrs by MTS assay relative to control; type: functional; conditions: up to 198 µM
# Method in brief: (§1)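 Cells seeded at 0.5 to 100 × 10^3 per well the day before drug addition, then exposed to compound for 72 h. MTS added afterwards, with a further 4 h at 37 °C, and absorbance read. Tested in duplicate at 9 serial 3.16-fold dilutions, top concentration 198 μM. MI% is the maximum inhibition of viability across the tested range.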
# [2] = Cytotoxicity against human ACHN-luc2 cells assessed as inhibition of cell viability incubated for 72 hrs by MTS assay; type: functional, cell-based; conditions: ACHN-luc2, 72 h
# Method in brief: (§2)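 Cells seeded at 0.5 to 100 × 10^3 per well the day before treatment, then exposed for 72 h to 9 serial concentrations (3.16-fold dilutions, top 198 μM), in duplicate. MTS added for a final 4 h at 37 °C and absorbance read. IC50 is the concentration giving 50% loss of viability. MI% is the maximum inhibition over the tested range.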
# [3] = system: A498; test: Cytotoxicity against human A498 cells assessed as inhibition of cell viability incubated for 72 hrs by MTS assay; type: functional, cell-based; conditions: A498, 72 h; method in brief: as §2
# [4] = system: PC-3; test: Cytotoxicity against human PC-3 cells assessed as maximum inhibition of cell viability upto 198 uM incubated for 72 hrs by MTS assay relative to control; type: functional; conditions: up to 198 µM; method in brief: as §1
# [5] = system: RL; test: Cytotoxicity against human RL cells assessed as maximum inhibition of cell viability upto 198 uM incubated for 72 hrs by MTS assay relative to control; type: functional; conditions: up to 198 µM; method in brief: as §1
# [6] = system: MOLT-4; test: Cytotoxicity against human MOLT-4 cells assessed as inhibition of cell viability incubated for 72 hrs by MTS assay; type: functional, cell-based; conditions: MOLT-4, 72 h; method in brief: as §2
# [7] = system: KG-1; test: Cytotoxicity against human KG-1 cells assessed as maximum inhibition of cell viability upto 198 uM incubated for 72 hrs by MTS assay relative to control; type: functional; conditions: up to 198 µM; method in brief: as §1
# [8] = system: COLO 205; test: Cytotoxicity against human COLO 205 cells assessed as inhibition of cell viability incubated for 72 hrs by MTS assay; type: functional, cell-based; conditions: COLO 205, 72 h; method in brief: as §2
# [9] = system: MIA PaCa-2; test: Cytotoxicity against human MIA PaCa-2 cells assessed as inhibition of cell viability incubated for 72 hrs by MTS assay; type: functional, cell-based; conditions: MIA PaCa-2, 72 h; method in brief: as §2
# [10] = system: MIA PaCa-2; test: Cytotoxicity against human MIA PaCa-2 cells assessed as maximum inhibition of cell viability upto 198 uM incubated for 72 hrs by MTS assay relative to control; type: functional; conditions: up to 198 µM; method in brief: as §1
# [11] = system: HepG2; test: Cytotoxicity against human HepG2 cells assessed as maximum inhibition of cell viability upto 198 uM incubated for 72 hrs by MTS assay relative to control; type: functional; conditions: up to 198 µM; method in brief: as §1
# [12] = system: MCF7; test: Cytotoxicity against human MCF7 cells assessed as maximum inhibition of cell viability upto 198 uM incubated for 72 hrs by MTS assay relative to control; type: functional; conditions: up to 198 µM; method in brief: as §1
# [13] = system: K562; test: Cytotoxicity against human K562 cells assessed as inhibition of cell viability incubated for 72 hrs by MTS assay; type: functional, cell-based; conditions: K562, 72 h; method in brief: as §2
# [14] = system: 5637; test: Cytotoxicity against human 5637 cells assessed as inhibition of cell viability incubated for 72 hrs by MTS assay; type: functional, cell-based; conditions: Homo sapiens, 5637, 72 h; method in brief: as §2
# [15] = system: RL; test: Cytotoxicity against human RL cells assessed as inhibition of cell viability incubated for 72 hrs by MTS assay; type: functional, cell-based; method in brief: as §2
# [16] = system: HepG2; test: Cytotoxicity against human HepG2 cells assessed as inhibition of cell viability incubated for 72 hrs by MTS assay; type: functional, cell-based; conditions: HepG2, 72 h; method in brief: as §2
# [17] = system: HT-29; test: Cytotoxicity against human HT-29 cells assessed as inhibition of cell viability incubated for 72 hrs by MTS assay; type: functional, cell-based; conditions: HT-29, 72 h; method in brief: as §2
# [18] = system: HL-60; test: Cytotoxicity against human HL-60 cells assessed as inhibition of cell viability incubated for 72 hrs by MTS assay; type: functional, cell-based; conditions: HL-60, 72 h; method in brief: as §2
# [19] = system: MDA-MB-231; test: Cytotoxicity against human MDA-MB-231 cells assessed as maximum inhibition of cell viability upto 198 uM incubated for 72 hrs by MTS assay relative to control; type: functional; conditions: up to 198 µM; method in brief: as §1
# [20] = Cytotoxicity against human T24/83 cells assessed as maximum inhibition of cell viability upto 198 uM incubated for 72 hrs by MTS assay relative to control; type: functional; conditions: up to 198 µM; method in brief: as §1
# [21] = system: PC-3; test: Cytotoxicity against human PC-3 cells assessed as inhibition of cell viability incubated for 72 hrs by MTS assay; type: functional, cell-based; conditions: PC-3, 72 h; method in brief: as §2
# [22] = system: 5637; test: Cytotoxicity against human 5637 cells assessed as maximum inhibition of cell viability upto 198 uM incubated for 72 hrs by MTS assay relative to control; type: functional; conditions: up to 198 µM; method in brief: as §1
# [23] = system: CAKI-2; test: Cytotoxicity against human CAKI-2 cells assessed as inhibition of cell viability incubated for 72 hrs by MTS assay; type: functional, cell-based; conditions: CAKI-2, 72 h; method in brief: as §2
# [24] = system: HL-60; test: Cytotoxicity against human HL-60 cells assessed as maximum inhibition of cell viability upto 198 uM incubated for 72 hrs by MTS assay relative to control; type: functional; conditions: up to 198 µM; method in brief: as §1
# [25] = Cytotoxicity against human T24/83 cells assessed as inhibition of cell viability incubated for 72 hrs by MTS assay; type: functional, cell-based; conditions: T24/83, 72 h; method in brief: as §2
# [26] = system: K562; test: Cytotoxicity against human K562 cells assessed as maximum inhibition of cell viability upto 198 uM incubated for 72 hrs by MTS assay relative to control; type: functional; conditions: up to 198 µM; method in brief: as §1
# [27] = Cytotoxicity against human ACHN-luc2 cells assessed as maximum inhibition of cell viability upto 198 uM incubated for 72 hrs by MTS assay relative to control; type: functional; conditions: up to 198 µM; method in brief: as §1
# [28] = system: MCF7; test: Cytotoxicity against human MCF7 cells assessed as inhibition of cell viability incubated for 72 hrs by MTS assay; type: functional, cell-based; conditions: MCF7, 72 h
# [29] = system: KG-1; test: Cytotoxicity against human KG-1 cells assessed as inhibition of cell viability incubated for 72 hrs by MTS assay; type: functional, cell-based; conditions: KG-1, 72 h; method in brief: as §2
# [30] = system: COLO 205; test: Cytotoxicity against human COLO 205 cells assessed as maximum inhibition of cell viability upto 198 uM incubated for 72 hrs by MTS assay relative to control; type: functional; conditions: up to 198 µM; method in brief: as §1
# [31] = system: MDA-MB-231; test: Cytotoxicity against human MDA-MB-231 cells assessed as inhibition of cell viability incubated for 72 hrs by MTS assay; type: functional, cell-based; conditions: MDA-MB-231, 72 h; method in brief: as §2
# [32] = system: HT-29; test: Cytotoxicity against human HT-29 cells assessed as maximum inhibition of cell viability upto 198 uM incubated for 72 hrs by MTS assay relative to control; type: functional; conditions: up to 198 µM; method in brief: as §1
# [33] = system: A498; test: Cytotoxicity against human A498 cells assessed as maximum inhibition of cell viability upto 198 uM incubated for 72 hrs by MTS assay relative to control; type: functional; conditions: up to 198 µM; method in brief: as §1
# [34] = system: MOLT-4; test: Cytotoxicity against human MOLT-4 cells assessed as maximum inhibition of cell viability upto 198 uM incubated for 72 hrs by MTS assay relative to control; type: functional; conditions: up to 198 µM; method in brief: as §1
# [35] = system: OVCAR-3; test: Cytotoxicity against human OVCAR-3 cells assessed as inhibition of cell viability incubated for 72 hrs by MTS assay; type: functional, cell-based; conditions: OVCAR-3, 72 h; method in brief: as §2
# [36] = system: NCI-H1975; test: Cytotoxicity against human NCI-H1975 cells assessed as inhibition of cell viability incubated for 72 hrs by MTS assay; type: functional, cell-based; conditions: NCI-H1975, 72 h; method in brief: as §2
# [37] = system: RPMI-8226; test: Cytotoxicity against human RPMI-8226 cells assessed as inhibition of cell viability incubated for 72 hrs by MTS assay; type: functional, cell-based; conditions: RPMI-8226, 72 h; method in brief: as §2
# [38] = system: SK-MES-1; test: Cytotoxicity against human SK-MES-1 cells assessed as inhibition of cell viability incubated for 72 hrs by MTS assay; type: functional, cell-based; conditions: SK-MES-1, 72 h; method in brief: as §2
# [39] = system: RT112/84; test: Cytotoxicity against human RT112/84 cells assessed as inhibition of cell viability incubated for 72 hrs by MTS assay; type: functional, cell-based; conditions: RT112/84, 72 h; method in brief: as §2
# [40] = Prodrug activation assessed as carboxypeptidase Y (unknown origin) mediated (2S)-2-[[[(2R,3S,5R)-[…]-3-hydroxy-tetrahydrofuran-2-yl]methoxy-hydroxy-phosphoryl]amino]propanoic acid formation from intermediate (2S)-2-[[[(2R,3S,5R)-5-(5-fluoro-2,4-dioxo-pyrimidin-1-yl)-3-hydroxy-tetrahydrofuran-2-yl]methoxy-(1-naphthyloxy)phosphinothioyl]amino]propanoic acid at 5 mg measured for 48 hrs by 31P-NMR assay
# Method in brief: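 Thiophosphoramidate (5 mg, about 0.008 mmol) dissolved in 150 µL acetone-d6, with 300 µL TRIZMA buffer pH 7.6 added. Enzymatic conversion followed by 31P-NMR.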
# [41] = system: RT112/84; test: Cytotoxicity against human RT112/84 cells assessed as maximum inhibition of cell viability upto 198 uM incubated for 72 hrs by MTS assay relative to control; type: functional; conditions: up to 198 µM; method in brief: as §1
# [42] = system: SK-MES-1; test: Cytotoxicity against human SK-MES-1 cells assessed as maximum inhibition of cell viability upto 198 uM incubated for 72 hrs by MTS assay relative to control; type: functional; conditions: up to 198 µM; method in brief: as §1
# [43] = system: OVCAR-3; test: Cytotoxicity against human OVCAR-3 cells assessed as maximum inhibition of cell viability upto 198 uM incubated for 72 hrs by MTS assay relative to control; type: functional; conditions: up to 198 µM; method in brief: as §1
# [44] = system: RPMI-8226; test: Cytotoxicity against human RPMI-8226 cells assessed as maximum inhibition of cell viability upto 198 uM incubated for 72 hrs by MTS assay relative to control; type: functional; conditions: up to 198 µM; method in brief: as §1
# [45] = system: NCI-H1975; test: Cytotoxicity against human NCI-H1975 cells assessed as maximum inhibition of cell viability upto 198 uM incubated for 72 hrs by MTS assay relative to control; type: functional; conditions: up to 198 µM; method in brief: as §1
smiles,measurement,setting,value
C[C@H](NP(=O)(OC[C@@H]1C[C@@H](O)[C@H](n2cnc3c(N)ncnc32)O1)Oc1ccccc1)C(=O)OCc1ccccc1 (stereo partly drawn) [FOSDESDENOSINE SIPALABENAMIDE],Imax,[1],78%
same,IC50,[2],112 µM
same,IC50,[3],58.1 µM
same,Imax,[4],74%
same,Imax,[5],94%
same,IC50,[6],4.67 µM
same,Imax,[7],92%
same,IC50,[8],27.8 µM
same,IC50,[9],7.41 µM
same,Imax,[10],95%
same,Imax,[11],80%
same,Imax,[12],90%
same,IC50,[13],10.3 µM
same,IC50,[14],47.5 µM
same,IC50,[15],34.6 µM
same,IC50,[16],25.2 µM
same,IC50,[17],9.47 µM
same,IC50,[18],38.4 µM
same,Imax,[19],79%
same,Imax,[20],92%
same,IC50,[21],51.2 µM
same,Imax,[22],100%
same,IC50,[23],102 µM
same,Imax,[24],101%
same,IC50,[25],31.4 µM
same,Imax,[26],83%
same,Imax,[27],62%
same,IC50,[28],3.69 µM
same,IC50,[29],23.5 µM
same,Imax,[30],87%
same,IC50,[31],19.4 µM
same,Imax,[32],96%
same,Imax,[33],82%
same,Imax,[34],96%
C[C@H](NP(=S)(OC[C@H]1O[C@@H](n2cc(F)c(=O)[nH]c2=O)C[C@@H]1O)Oc1cccc2ccccc12)C(=O)OCc1ccccc1 (stereo partly drawn),IC50,[35],21.5 µM
same,IC50,[36],100 µM
same,IC50,[37],6.63 µM
same,IC50,[8],4 µM
same,IC50,[9],2.69 µM
same,Imax,[10],100%
same,IC50,[38],2.49 µM
same,Imax,[11],100%
same,IC50,[39],2.49 µM
same,Drug metabolism,[40],Metabolite_Detected
same,Imax,[41],97%
same,IC50,[16],25.5 µM
same,Imax,[42],97%
same,IC50,[17],2.81 µM
same,Imax,[43],100%
same,Imax,[44],100%
same,Imax,[30],100%
same,Imax,[45],100%
same,Imax,[32],100%
